Screening results (PubChem BioAssay)
Cneo AK release: Cryptococcus neoformans cell lysis inducers, primary screen, AK release luminescence, single concentration; C. neoformans lysis, adenylate kinase release luminescence, 4 h; normalised: neutral wells 0, clomiphene wells 100; 360,000 compounds, 0.2% hits; lysis activity, % at 15 µM; AID 651654, 2012;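 active means mean lysis activity across replicates of at least 80%, whatever share of replicates individually reach that level; inactive means mean lysis activity below 80%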
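Assay system: C. neoformans cells. Amount: yeast cell density of 5 × 10^6 cells/mL. Technique: AK luminescence. Buffer or medium: YPD. Times: static 4 h at 37 °C with compound, 1 h detection. Dosing: single-point compound dose. Read-out: lysis from increased AK signal.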
S100A4 MyoIIA: inhibitors of S100A4-myosin IIA peptide binding, primary screen, biochemical, fluorescence polarization, TAMRA-MyoIIA peptide. Protein S100-A4 (Homo sapiens), P26447. inhibition, % at 10.7 µM. 360,000 compounds, 0.14% hits. AID 652163, 2013;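 active means mean inhibition of at least 70% across replicates, with every replicate also reaching that level; inconclusive means mean inhibition reaches 70% but some replicates fall short; inactive means mean inhibition below 70%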
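Test system – S100A4 monomer (human) · Compound – single-point compound testing · Schedule – 5 min incubation before reading · Probe or stimulus – TAMRA-labelled myosin IIA heavy-chain peptide probe, 5 nM · Benchmarks – neutral control DMSO, positive control TFP · Medium – Calcium-containing HEPES buffer, pH 7.2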
MLL AF4-AF9 inh: inhibitors of AF4 peptide binding to AF9, primary screen, biochemical, AlphaScreen, biotin-AF4 peptide, FLAG-AF9, single point. AID 651704, 2012. inhibition, % at 10 µM. Protein AF-9 (Homo sapiens), P42568. 350,000 compounds, 0.47% hits;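 active means every replicate reaching a set inhibition limit, whatever the replicate mean, cut at about 25% in these data; inconclusive means mean inhibition reaches that limit but some replicates miss it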;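 further: 0% = plate neutral control median and 100% = total signal loss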
Target sequence (P42568 whole entry, looked up): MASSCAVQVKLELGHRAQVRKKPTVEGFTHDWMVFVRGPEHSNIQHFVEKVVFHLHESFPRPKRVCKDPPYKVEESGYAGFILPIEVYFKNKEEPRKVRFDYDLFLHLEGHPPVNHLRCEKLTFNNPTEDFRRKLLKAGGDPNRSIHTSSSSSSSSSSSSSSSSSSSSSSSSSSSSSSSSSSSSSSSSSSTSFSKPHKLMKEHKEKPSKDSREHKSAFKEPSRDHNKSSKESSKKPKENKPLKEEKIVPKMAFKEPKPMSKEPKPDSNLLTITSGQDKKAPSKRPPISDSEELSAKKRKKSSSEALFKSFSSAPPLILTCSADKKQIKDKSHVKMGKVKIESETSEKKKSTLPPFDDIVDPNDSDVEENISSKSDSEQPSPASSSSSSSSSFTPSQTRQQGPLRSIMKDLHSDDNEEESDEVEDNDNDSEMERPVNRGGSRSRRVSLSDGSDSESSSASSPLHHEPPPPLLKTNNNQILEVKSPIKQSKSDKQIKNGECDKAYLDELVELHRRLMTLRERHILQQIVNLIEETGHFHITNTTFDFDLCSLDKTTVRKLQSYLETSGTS
PfHsp90 set2: growth inhibition of PfHsp90-expressing yeast, primary screen, antimalarial PfHsp90 inhibitor project, S. cerevisiae, BacTiter-Glo luminescence, single point, set 2. BacTiter-Glo ATP, 48 h; yeast lacking PDR1 and PDR3 efflux regulators. 310,000 compounds, 0.32% hits. inhibition, % at 9.4 µM;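 active means every replicate shows inhibition above about 80%, whatever the replicate mean, limit read from the data; inconclusive means mean inhibition reaches the set limit but some replicate falls short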;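 further: 0% = DMSO neutral controls and 100% = 20 µM radicicol positive controls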
Ecoli rRNA inh: reduced GFP signal of wild-type E. coli, primary screen, bacterial rRNA inhibitor project, GFP/RFP fluorescence, OD600, single point; E. coli WT GFP vs humanized-ribosome RFP mutants, 24 h; hits give low values; DMSO median 0, no signal -100; GFP signal change (wild-type ribosome), % (concentration not given with the values); 350,000 compounds, 1.6% hits;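 active means significant combined selectivity score with lowered wild-type GFP, culture density cut under 30%, mutant RFP and density less affected; inactive means any of these conditions unmet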
DENV2 CPE rescue: inhibitors of DENV2 cytopathic effect, primary screen, cell-based, plate reader, single concentration; DENV2-infected cells, cytopathic effect rescue; CPE inhibition, % at 9.99 µM; 350,000 compounds, 1.7% hits; in the data active means CPE inhibition above about 20%, passing the limit was not always enough; inconclusive means no clear call, values can overlap the other calls; tested in BHK-21 cells;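 further: 0% = median of neutral control wells and 100% = median of positive control wells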
Starred values were filed as active, the others as inactive; ! = not active in a repeat. Compounds with a hit are over-represented: about 3.2% of the library has one in this group of screens.

What do the screens show for `CCOC(=O)N1CCC(NC(=O)c2cc(S(=O)(=O)N3CCc4ccccc43)cn2C)CC1`?
Cneo AK release: -2; PfHsp90 set2: 15

What do the screens show for `O=C1OC(c2ccccc2)(c2cc(Br)c(O)c(Br)c2)c2ccccc21` (configuration not stated)?
Cneo AK release: -3; S100A4 MyoIIA: -3; MLL AF4-AF9 inh: -1; PfHsp90 set2: 115*; Ecoli rRNA inh: -56; DENV2 CPE rescue: -7

How did CCOc1ccc(CCN2C(=S)N([C@@H](Cc3ccc(O)cc3)CN3CCC[C@@H]3CN3C(=S)NC[C@@H]3CC(C)C)C[C@@H]2Cc2ccccc2)cc1 do in these assays?
Cneo AK release: -1; S100A4 MyoIIA: -3; MLL AF4-AF9 inh: -13; Ecoli rRNA inh: 10; DENV2 CPE rescue: 1

How did COc1cc(NC(=O)c2cccc3c2C(=O)N(C2CCCCC2)C3)cc(OC)c1OC do in these assays?
Cneo AK release: 1; S100A4 MyoIIA: -3; MLL AF4-AF9 inh: 11; PfHsp90 set2: 8; Ecoli rRNA inh: -41*; DENV2 CPE rescue: 5

Results for O=S(=O)(NN=Cc1ccc(O)cc1O)c1cc(Cl)c(Cl)cc1Cl ?
Cneo AK release: -1; S100A4 MyoIIA: 6; MLL AF4-AF9 inh: -1; PfHsp90 set2: -5; Ecoli rRNA inh: -15*; DENV2 CPE rescue: 16

How did C[C@@H]1CCCCO[C@H](CN(C)S(C)(=O)=O)[C@H](C)CN([C@H](C)CO)C(=O)c2cc(N(C)C)ccc2O1 do in these assays?
Cneo AK release: -1; S100A4 MyoIIA: 1; MLL AF4-AF9 inh: -3; Ecoli rRNA inh: 1; DENV2 CPE rescue: inconclusive

Results for COc1cccc(-c2ccc(C3[C@@H]4CN(C(=O)Nc5ccccc5F)C[C@H]3N4)cc2)c1 (some centres not stated) ?
Ecoli rRNA inh: -12; DENV2 CPE rescue: 32*!

Results for CCNC(=O)C[C@H]1CC[C@H]2[C@@H](COC[C@@H](O)CN2S(=O)(=O)c2ccc(Oc3ccccc3)cc2)O1 ?
Cneo AK release: 2; S100A4 MyoIIA: -5; MLL AF4-AF9 inh: -1; Ecoli rRNA inh: -6; DENV2 CPE rescue: -7

How did C[C@H](CO)N1C[C@H](C)[C@H](CN(C)Cc2ccc3c(c2)OCO3)Oc2ncc(-c3cc4ccccc4o3)cc2C1=O do in these assays?
Ecoli rRNA inh: 6

How did CS(=O)(=O)N1CCN(c2ccccc2NC(=S)NC(=O)c2ccco2)CC1 do in these assays?
Cneo AK release: 2; S100A4 MyoIIA: 0; MLL AF4-AF9 inh: 2; PfHsp90 set2: 13; Ecoli rRNA inh: -28*; DENV2 CPE rescue: 3

How did C[C@H](CO)N1C[C@H](C)[C@@H](CN(C)C)Oc2ccc(NC(=O)Nc3ccc(F)cc3)cc2CC1=O do in these assays?
Cneo AK release: 0; S100A4 MyoIIA: 8; MLL AF4-AF9 inh: 1; Ecoli rRNA inh: 4; DENV2 CPE rescue: -6

How did CN(C)c1ccc(C=c2c3ccccc3n3c2c2c([n+]3C)CCCC2)cc1 do in these assays?
S100A4 MyoIIA: -6; MLL AF4-AF9 inh: 37*; PfHsp90 set2: -42; Ecoli rRNA inh: -76; DENV2 CPE rescue: 8

Results for CCCNC(=O)[C@@]1(C)c2ccccc2C(=O)N(Cc2ccccc2)[C@H]1c1ccc(CO)cc1 ?
Cneo AK release: -3; S100A4 MyoIIA: 9; MLL AF4-AF9 inh: -2; DENV2 CPE rescue: 4

How did CCn1c(-c2ccc3[nH]c(C)c(C)c3c2)n[nH]c1=S do in these assays?
Cneo AK release: -1; S100A4 MyoIIA: 0; MLL AF4-AF9 inh: 7; Ecoli rRNA inh: -12

What do the screens show for `C[C@@H]1CCCCO[C@H](CN(C)C(=O)CCCN(C)C)[C@@H](C)CN([C@H](C)CO)C(=O)c2cc(NC(=O)C3CCCCC3)ccc2O1`?
Cneo AK release: 0; S100A4 MyoIIA: -5; MLL AF4-AF9 inh: -7; Ecoli rRNA inh: 0; DENV2 CPE rescue: 9

How did CCCC(=O)Nc1ccc2c(c1)OC[C@H](C)N(Cc1ccccc1F)C[C@H](C)[C@@H](OC)CN(C)C2=O do in these assays?
Cneo AK release: 8; S100A4 MyoIIA: -20; MLL AF4-AF9 inh: 1; Ecoli rRNA inh: -5; DENV2 CPE rescue: 21*
